Screening data as filed in PubChem.
TRPC6 inh: blocks the mouse TRPC6 cation channel. HEK293-TRPC6, membrane potential dye, ACh-evoked depolarization; active compounds read low. actives 1.1% (n = 310,000). B-score at 10 µM;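 active = B-score under library mean minus 3 SD, initial fluorescence not abnormally high, positive integrated signal ratio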;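 also: B-score derived from integrated fluorescence ratio over the kinetic read; more negative B-score means stronger inhibition of depolarization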
TRPC4 inh: TRPC4 (mouse) channel inhibition | HEK293 TRPC4beta/mu-opioid, DAMGO-evoked Fluo4 calcium flux; active compounds read low | B-score at 10 µM | actives 0.39% (n = 300,000) | AID 2247;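 active = B-score over 3 SD under the library average, no early fluorescence shift, positive overall ratio signal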
Target sequence (Q9QUQ5 whole entry, looked up): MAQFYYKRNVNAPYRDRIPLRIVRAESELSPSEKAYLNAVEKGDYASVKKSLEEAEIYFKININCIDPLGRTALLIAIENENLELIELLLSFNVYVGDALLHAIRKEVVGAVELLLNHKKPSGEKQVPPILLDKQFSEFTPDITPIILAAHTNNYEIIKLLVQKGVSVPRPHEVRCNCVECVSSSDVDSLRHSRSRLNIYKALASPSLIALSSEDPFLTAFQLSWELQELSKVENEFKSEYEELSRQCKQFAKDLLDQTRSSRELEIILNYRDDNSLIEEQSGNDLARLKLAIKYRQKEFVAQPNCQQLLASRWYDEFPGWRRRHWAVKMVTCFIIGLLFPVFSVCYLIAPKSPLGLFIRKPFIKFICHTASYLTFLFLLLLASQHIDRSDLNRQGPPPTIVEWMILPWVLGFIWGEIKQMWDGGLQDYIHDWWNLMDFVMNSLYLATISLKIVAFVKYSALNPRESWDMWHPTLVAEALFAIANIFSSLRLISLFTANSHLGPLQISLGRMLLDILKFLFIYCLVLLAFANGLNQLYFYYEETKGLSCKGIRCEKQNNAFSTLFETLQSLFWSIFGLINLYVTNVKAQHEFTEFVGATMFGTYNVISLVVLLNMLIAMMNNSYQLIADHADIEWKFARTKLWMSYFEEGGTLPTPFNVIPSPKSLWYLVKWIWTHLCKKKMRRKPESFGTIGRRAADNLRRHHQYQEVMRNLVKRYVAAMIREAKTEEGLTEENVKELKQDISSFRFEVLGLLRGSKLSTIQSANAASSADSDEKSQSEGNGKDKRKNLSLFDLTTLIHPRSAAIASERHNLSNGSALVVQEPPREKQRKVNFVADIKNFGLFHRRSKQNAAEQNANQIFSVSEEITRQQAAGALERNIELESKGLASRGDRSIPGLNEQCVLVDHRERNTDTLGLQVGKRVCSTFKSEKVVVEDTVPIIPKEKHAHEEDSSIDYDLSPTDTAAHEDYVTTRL
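Assay system: HEK293 cells with stable TRPC4beta plus mu-opioid receptor expression; Probe or stimulus: DAMGO in two steps, submaximal then maximal; Dosing: single-point compound dosing; Measured by: Fluo4 calcium-dye fluorescence, kinetic read; Read-out basis: B score from integrated Fluo4 fluorescence ratio.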
TRPC4 PAM: TRPC4 (mouse) allosteric potentiation | AID 2227 | HEK293 TRPC4beta/mu-opioid, DAMGO EC20, Fluo-4 Ca2+ flux; active compounds read high | Q9QUQ5 | actives 0.42% (n = 310,000) | B-score at 10 µM;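 active = B-score of calcium response area above 5 SD of library B-scores, with initial fluorescence ratio within 5 SD of library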;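 also: B-score of integrated fluorescence ratio over time as area under calcium response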
TRPC6 act: mouse TRPC6 channel activation; actives 0.13% (n = 310,000); HEK293-TRPC6 membrane potential dye fluorescence; active compounds read high; AID 2550; B-score at 10 µM;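 active = B-score of the integrated fluorescence ratio above library mean plus 3 SD, and starting fluorescence ratio within library mean plus 5 SD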;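 also: higher score means more depolarization so channel activation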
Kir21 block: inhibitors of mouse Kir2.1 inward-rectifier potassium channel. P35561. HEK293-Kir2.1, FluxOR thallium flux fluorescence; active compounds read low. B-score at 10 µM. actives 0.85% (n = 310,000). AID 1672;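 active = fluorescence ratio B-score at or below minus 3 SD of library scores, with starting-brightness B-score within 2 SD, cut at about -4.2 in these data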;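 also: channel flux triggered by added potassium and thallium sulfate stimulus; B-score of peak minus minimum fluorescence over baseline after thallium stimulus; more negative B-score means stronger Kir2.1 block with less thallium influx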
TRPC4 agonist: activators of mouse TRPC4 channel; Q9QUQ5; HEK293 TRPC4beta/mu-opioid, Fluo4 calcium fluorescence; active compounds read high; B-score at 10 µM; actives 0.49% (n = 310,000); AID 2237;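 active = B-score above 5 SD of library B-scores, and initial fluorescence ratio not above library mean plus 5 SD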;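 also: positive B-score marks a calcium rise read as TRPC4 activation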
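Assay system: HEK293 cells stably co-expressing mouse TRPC4beta and mu-opioid receptor / Timing: Fluo4 dye loading 45 min at room temperature, 110 s recording / Signal: Fluo4 calcium-sensitive dye fluorescence, kinetic, 1 Hz baseline / Read-out: integrated baseline-normalised fluorescence ratio, converted to per-well B score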
TRPC4 spec 2: mouse TRPC4 off-target activity of TRPC6 inhibitors, second screen | shares compounds with TRPC6 inh | HEK293 TRPC4/MOR, membrane potential dye fluorescence; channel activated by saturating DAMGO dose | inhibition, % at 10 µM | actives 42% (n = 920) | AID 2776;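 active = compounds whose fluorescence signal differed from control wells by over 3 SD, either direction, in both duplicate plates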
TRPC4 spec: mouse TRPC4 off-target activity of TRPC6 inhibitors. shares compounds with TRPC6 inh. HEK293 TRPC4/mu-opioid, membrane potential fluorescence. activity change, negative = inhibition, % at 10 µM. actives 61% (n = 920). AID 2777;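 active = rise or fall in signal beyond 3 SD of buffer-only wells in both replicate plates, either sign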;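 also: integrated kinetic ratio of fluorescence range over baseline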
HEK293 MPD ctr 2-1: second check of TRPC6 inhibitor effects in parental HEK293 cells | shares compounds with TRPC6 inh | parental HEK293 membrane potential dye fluorescence; maximal acetylcholine challenge after compound addition | signal change vs control, % at 10 µM | actives 31% (n = 920) | AID 2779;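 active = membrane potential signal moving either way by over 3 SD of the maximum-effect control, in both duplicate plates, meaning non-specific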
HEK293 MPD ctr-1: checks TRPC6 inhibitor effects in parental HEK293 cells. AID 2780. membrane potential signal change, % at 10 µM. actives 60% (n = 920). shares compounds with TRPC6 inh. parental HEK293 membrane potential dye fluorescence;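 active = membrane potential signal shifting up or down by more than 3 SD of buffer-only wells, on both duplicate plates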
HEK293 MPD ctr-2: counter-screen for TRPC6 modulators: effect in parental HEK293 cells; actives 51% (n = 2,400); membrane potential dye fluorescence; membrane potential signal change, % at 10 µM; shares compounds with TRPC6 inh;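 active = membrane potential signal moves up or down beyond 5 SD from buffer-only wells, on both duplicate plates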
HEK293 MPD ctr 2-2: second check of TRPC6 modulator effects in parental HEK293 cells. shares compounds with TRPC6 inh. membrane potential dye fluorescence; after compound, maximal acetylcholine stimulation. inhibition, % at 10 µM. actives 14% (n = 2,400);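 active = membrane potential signal drops by more than 5 SD from the mean control signal, in both duplicate plates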;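 also: plate controls were acetylcholine ECmax control wells for no effect and buffer only wells for full effect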
TRPC4/MOR mod: mouse TRPC4 off-target activity of TRPC6 modulators | percent change from control (negative = decrease, positive = increase), % at 10 µM | AID 488927 | shares compounds with TRPC6 inh | HEK293 TRPC4/mu-opioid, membrane potential fluorescence | actives 69% (n = 2,400);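 active = membrane potential signal moved up or down beyond 5 SD of buffer control wells, in both duplicate plates, actives on both sides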;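 also: plate controls were assay buffer wells for no effect and DAMGO maximal-effect wells for full effect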
TRPC4/MOR inh 2: second selectivity test of TRPC6 modulators against mouse TRPC4. inhibition, % at 10 µM. actives 55% (n = 2,400). shares compounds with TRPC6 inh. HEK293 TRPC4/mu-opioid, membrane potential dye fluorescence; stimulated with maximal-effect DAMGO;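 active = drop in membrane potential signal beyond 5 SD of the control wells in both duplicate plates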;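 also: TRPC4 counter screen for TRPC6 hits run under conditions tuned for TRPC6 not TRPC4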
TRPC6 block conf: mouse TRPC6 inhibitor confirmation; shares compounds with TRPC6 inh; HEK293-TRPC6, membrane potential dye, ACh-evoked depolarization; inhibition, % at 10 µM; actives 43% (n = 3,300); AID 488960;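 active = fluorescence ratio falls more than 5 SD below the full-stimulation control mean, in both duplicate runs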;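 also: integrated fluorescence ratio of peak minus minimum over baseline after agonist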
TRPC6 act conf: mouse TRPC6 activator confirmation | shares compounds with TRPC6 inh | HEK293-TRPC6 membrane potential dye fluorescence, FDSS | activation, % at 10 µM | actives 11% (n = 2,800);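 active = ratio signal rise beyond 5 SD above unstimulated control wells' mean, seen in both duplicate runs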;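 also: plate controls were buffer EC0 wells for no effect and acetylcholine ECmax response for full effect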
* hit, by the source's call; i = inactive; . = no result given. Only some compounds are listed: those with a hit (about 2.9% of all), similar ones and a draw of the others.

SMILES	TRPC6 inh	TRPC4 inh	TRPC4 PAM	TRPC6 act	Kir21 block	TRPC4 agonist	TRPC6 block conf	TRPC6 act conf	others
Cc1nn(-c2ccccc2)nc1C(=O)c1c(C)[nH]n(-c2ccccc2)c1=O	i	i	i	i	-0.64	i	.	.
COCCN(C(=O)Cn1nnc2ccccc21)C(C(=O)NC1CCCC1)c1ccc(OC)cc1OC (stereo unspecified)	i	i	i	20*	0.71	i	.	311%*	HEK293 MPD ctr-2=600%*;HEK293 MPD ctr 2-2=194%*;TRPC4/MOR mod=118%*;TRPC4/MOR inh 2=i
CCCCNC(=O)Cn1cnc2ccc(S(=O)(=O)N3CCC(C)CC3)cc2c1=O	i	i	i	i	-0.69	i	.	.
COc1ccccc1CNC(=O)C1CC2Cn3c(nc4ccccc43)C2N1C (stereo unspecified)	i	i	i	13*	-0.39	i	i	i	HEK293 MPD ctr-2=i;HEK293 MPD ctr 2-2=i;TRPC4/MOR mod=i;TRPC4/MOR inh 2=i
CCc1ccc(CNC(=O)c2cc3c(C)nc4ccccc4c3o2)cc1	i	i	i	i	0.6	i	.	.
Cc1cc(C)cc(N(C(=O)c2cccs2)C2C=CS(=O)(=O)C2)c1 (stereo unspecified)	i	i	i	i	0.15	i	.	.
CC[N+]1(CC)CC2CCC(C)(C1)C2(C)C (stereo unspecified)	i	i	i	i	-0.04	i	.	.
c1csc(C2Nc3ccccc3-c3nc4ccccc4n32)c1 (stereo unspecified)	-6.6*	i	i	i	-4.5*	i	i	i	TRPC4 spec 2=i;TRPC4 spec=9.1%*;HEK293 MPD ctr 2-1=i;HEK293 MPD ctr-1=2.3%*
Cc1ccc(S(=O)(=O)N(Cc2ccc(F)cc2)Cc2ccco2)cc1	i	i	i	i	-0.7	i	.	.
COc1cc2c(cc1OC)-c1cc3ccc4c(c3c[n+]1CC2)OCO4	-7.4*	i	i	i	-4.3	i	46%*	i	HEK293 MPD ctr-2=i;HEK293 MPD ctr 2-2=91%*;TRPC4/MOR mod=-194%*;TRPC4/MOR inh 2=37%*
